# Test results taken from ChEMBL document CHEMBL5724801, “EUbOPEN Chemogenomics Library - Multiplex” (2024).
# Values joined by “and” are separate entries in the source; they are usually repeats but may differ in a detail not shown here. Equal entries are not always repeated.
# Test system: Fibroblast
# Experiment: Multiplex assay against human fibroblast
# Assay type: toxicity, cell-based
# Procedure, shortened: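 At seeding, live cells were stained with Hoechst33342, BioTracker Green Microtubule Cytoskeleton Dye, MitoTracker Red and Annexin V Alexa Fluor 680. After compound addition they were imaged on a CQ1 microscope at 37°C and 5% CO2, and CellPathfinder machine-learning gating sorted them into Hoechst high-intensity objects or normal cells, with normal cells further split into healthy, pyknosed or fragmented nuclei and pyknosed cells into mitotic or apoptotic. Tubulin, mitochondrial-mass and membrane-permeability phenotypes are given as per cents of cells with healthy nuclei.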
# [1] = 12 h, 1 µM, compound concentration 1 uM
# [2] = 12 h, 10 µM, compound concentration 10 uM
# [3] = 24 h, 1 µM, compound concentration 1 uM
# [4] = 24 h, 10 µM, compound concentration 10 uM
# [5] = 48 h, 1 µM, compound concentration 1 uM
# [6] = 48 h, 10 µM, compound concentration 10 uM
smiles,measurement,setting,value
Br.CS(=O)(=O)Nc1c(O)ccc2c1CCCC2C1=NCCN1 (stereo not drawn),Population Apoptotic (%),[1],17% and 31%
same,Population Healthy Nuclei (%),[1],76% and 47%
same,Population Hoechst High Intensity Objects (%),[1],1% and 8%
same,Population Membrane Permeable-Phenotype (%),[1],0% and 7%
same,Population Mitochondria Different-Phenotype (%),[1],5% and 8%
same,Population Mitotic Cells (%),[1],82% and 68%
same,Population Normal (%),[1],98% and 91%
same,Population Pyknosed Nuclei (%),[1],14% and 19%
same,Population Tubulin-Different-Phenotype (%),[1],20% and 38%
same,Total Cell Count,[1],167 and 192
same,Population Apoptotic (%),[2],38% and 33%
same,Population Fragmented Nuclei (%),[2],20% and 38%
same,Population Healthy Nuclei (%),[2],47% and 45%
same,Population Hoechst High Intensity Objects (%),[2],6% and 0%
same,Population Mitochondria Different-Phenotype (%),[2],7% and 5%
same,Population Mitotic Cells (%),[2],61% and 66%
same,Population Normal (%),[2],93% and 99%
same,Population Pyknosed Nuclei (%),[2],31% and 16%
same,Population Tubulin-Different-Phenotype (%),[2],21% and 43%
same,Total Cell Count,[2],148 and 129
same,Population Apoptotic (%),[3],56% and 33%
same,Population Fragmented Nuclei (%),[3],12% and 25%
same,Population Healthy Nuclei (%),[3],77% and 60%
same,Population Hoechst High Intensity Objects (%),[3],1% and 7%
same,Population Membrane Permeable-Phenotype (%),[3],0% and 2%
same,Population Mitochondria Different-Phenotype (%),[3],3% and 7%
same,Population Mitotic Cells (%),[3],43% and 66%
same,Population Normal (%),[3],98% and 92%
same,Population Pyknosed Nuclei (%),[3],10% and 14%
same,Population Tubulin-Different-Phenotype (%),[3],16% and 41%
same,Total Cell Count,[3],159 and 180
same,Population Apoptotic (%),[4],48% and 41%
same,Population Fragmented Nuclei (%),[4],16% and 41%
same,Population Healthy Nuclei (%),[4],60% and 44%
same,Population Hoechst High Intensity Objects (%),[4],3% and 0%
same,Population Membrane Permeable-Phenotype (%),[4],0% and 10%
same,Population Mitochondria Different-Phenotype (%),[4],2% and 10%
same,Population Mitotic Cells (%),[4],51% and 58%
same,Population Normal (%),[4],96% and 99%
same,Population Pyknosed Nuclei (%),[4],23% and 13%
same,Population Tubulin-Different-Phenotype (%),[4],24% and 41%
same,Total Cell Count,[4],148 and 130
same,Population Apoptotic (%),[5],57% and 38%
same,Population Fragmented Nuclei (%),[5],14% and 26%
same,Population Healthy Nuclei (%),[5],76% and 61%
same,Population Hoechst High Intensity Objects (%),[5],4% and 5%
same,Population Membrane Permeable-Phenotype (%),[5],4% and 0%
same,Population Mitochondria Different-Phenotype (%),[5],3% and 9%
same,Population Mitotic Cells (%),[5],42% and 61%
same,Population Normal (%),[5],95% and 94%
same,Population Pyknosed Nuclei (%),[5],8% and 12%
same,Population Tubulin-Different-Phenotype (%),[5],24% and 41%
same,Total Cell Count,[5],167 and 177
same,Population Apoptotic (%),[6],61% and 33%
same,Population Fragmented Nuclei (%),[6],22% and 48%
same,Population Healthy Nuclei (%),[6],61% and 44%
same,Population Hoechst High Intensity Objects (%),[6],6% and 1%
same,Population Membrane Permeable-Phenotype (%),[6],1% and 3%
same,Population Mitochondria Different-Phenotype (%),[6],2% and 9%
same,Population Mitotic Cells (%),[6],38% and 66%
same,Population Normal (%),[6],93% and 98%
same,Population Pyknosed Nuclei (%),[6],15% and 7%
same,Population Tubulin-Different-Phenotype (%),[6],21% and 45%
same,Total Cell Count,[6],145 and 127
CN(C)c1ccnc2sc3c(=O)n(N4CCCCCC4)cnc3c12,Population Apoptotic (%),[1],42% and 30%
same,Population Fragmented Nuclei (%),[1],17% and 28%
same,Population Healthy Nuclei (%),[1],64% and 51%
same,Population Hoechst High Intensity Objects (%),[1],3% and 6%
same,Population Membrane Permeable-Phenotype (%),[1],1% and 10%
same,Population Mitochondria Different-Phenotype (%),[1],3%
same,Population Mitotic Cells (%),[1],57% and 70%
same,Population Normal (%),[1],96% and 93%
same,Population Pyknosed Nuclei (%),[1],18% and 19%
same,Population Tubulin-Different-Phenotype (%),[1],29% and 44%
same,Total Cell Count,[1],144 and 162
same,Population Apoptotic (%),[2],44% and 49%
same,Population Fragmented Nuclei (%),[2],14% and 31%
same,Population Healthy Nuclei (%),[2],58% and 30%
same,Population Hoechst High Intensity Objects (%),[2],5% and 7%
same,Population Mitochondria Different-Phenotype (%),[2],14%
same,Population Mitotic Cells (%),[2],55% and 50%
same,Population Normal (%),[2],94% and 92%
same,Population Pyknosed Nuclei (%),[2],27% and 38%
same,Population Tubulin-Different-Phenotype (%),[2],75%
same,Total Cell Count,[2],141 and 145
same,Population Apoptotic (%),[3],48% and 50%
same,Population Fragmented Nuclei (%),[3],11% and 24%
same,Population Healthy Nuclei (%),[3],67% and 55%
same,Population Hoechst High Intensity Objects (%),[3],3% and 2%
same,Population Membrane Permeable-Phenotype (%),[3],0% and 10%
same,Population Mitochondria Different-Phenotype (%),[3],3% and 2%
same,Population Mitotic Cells (%),[3],51% and 50%
same,Population Normal (%),[3],96% and 97%
same,Population Pyknosed Nuclei (%),[3],21% and 19%
same,Population Tubulin-Different-Phenotype (%),[3],27% and 49%
same,Total Cell Count,[3],143 and 146
same,Population Apoptotic (%),[4],57% and 30%
same,Population Fragmented Nuclei (%),[4],13% and 35%
same,Population Healthy Nuclei (%),[4],58% and 41%
same,Population Hoechst High Intensity Objects (%),[4],5% and 8%
same,Population Membrane Permeable-Phenotype (%),[4],0% and 22%
same,Population Mitochondria Different-Phenotype (%),[4],18% and 24%
same,Population Mitotic Cells (%),[4],42% and 69%
same,Population Normal (%),[4],94% and 91%
same,Population Pyknosed Nuclei (%),[4],28% and 22%
same,Population Tubulin-Different-Phenotype (%),[4],63% and 85%
same,Total Cell Count,[4],130 and 128
same,Population Apoptotic (%),[5],64% and 36%
same,Population Fragmented Nuclei (%),[5],19% and 36%
same,Population Healthy Nuclei (%),[5],70% and 49%
same,Population Hoechst High Intensity Objects (%),[5],2% and 3%
same,Population Membrane Permeable-Phenotype (%),[5],0% and 6%
same,Population Mitochondria Different-Phenotype (%),[5],0% and 2%
same,Population Mitotic Cells (%),[5],35% and 63%
same,Population Normal (%),[5],97% and 96%
same,Population Pyknosed Nuclei (%),[5],10% and 14%
same,Population Tubulin-Different-Phenotype (%),[5],30% and 41%
same,Total Cell Count,[5],143 and 157
same,Population Apoptotic (%),[6],73% and 50%
same,Population Fragmented Nuclei (%),[6],22% and 47%
same,Population Healthy Nuclei (%),[6],47% and 42%
same,Population Hoechst High Intensity Objects (%),[6],8% and 6%
same,Population Membrane Permeable-Phenotype (%),[6],0% and 19%
same,Population Mitochondria Different-Phenotype (%),[6],25% and 13%
same,Population Mitotic Cells (%),[6],26% and 50%
same,Population Normal (%),[6],91% and 93%
same,Population Tubulin-Different-Phenotype (%),[6],76% and 86%
same,Total Cell Count,[6],138 and 131
